Screens (PubChem)
SIAE primary – human SIAE inhibitors, primary screen, biochemical, fluorescence polarization, FP-Rh probe, 1536-well HTS; Sialate O-acetylesterase (Homo sapiens), Q9HAT2; SIAE FP-Rh probe binding; inhibition, % at 9.66 µM; 0.69% of 370,000 active; AID 1053197, 2014;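 active = inhibition above a cutoff: mean of compounds within the control limits plus 3 SD of those, cut at about 17% in these data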;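 also: 0% = plate median of compound wells and 100% = probe without SIAE protein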
HTRA1 inh – HTRA1 serine protease inhibitors, primary screen, biochemical, fluorescence polarization, HTS; Q92743; 0.5% of 340,000 active; recombinant HTRA1, FP-rhodamine activity-based probe; AID 504803, 2011; inhibition, % at 5.96 µM; in the data active = inhibition above about 36%;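 also: 0% = enzyme with DMSO and 100% = wells lacking enzyme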
DDE Tn6 FP inh – inhibitors of Tn6 peptide binding to fibrin DD(E), primary screen, biochemical, fluorescence polarization, human fibrin, Tn6 probe | Fibrinogen beta chain (Homo sapiens), P02675 | Fibrin DD(E) TRITC-Tn6 fluorescence polarization displacement | inhibition, % at 8.3 µM | 0.21% of 370,000 active;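 active = inhibition above a per-campaign cutoff: mean of compounds within control limits plus 3 SD, cut at about 15% in these data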;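 also: 0% = median of all compound wells on the plate and 100% = blocking peptide control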
TCR CD3 inh – inhibitors of human TCR-CD3 interaction, primary screen, biochemical, fluorescence, TAMRA-labeled TCR probe; 0.37% of 360,000 active; T-cell receptor (TCR); inhibition, % at 9.4 µM;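 also: recombinant mutant TCR 2C K166C tagged with TAMRA read by polarization; 0% = receptor in buffer alone and 100% = receptor with positive control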
mABHD4 FP – ABHD4 inhibitors, primary screen, biochemical, fluorescence polarization, mouse. (Lyso)-N-acylphosphatidylethanolamine lipase (Mus musculus), Q8VD66. purified mABHD4, FP-Rh probe fluorescence polarization. inhibition, % at 8.92 µM. 0.54% of 370,000 active. AID 720543, 2013;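 active = inhibition exceeding the mean over every tested compound plus 3 SD, cut at about 30% in these data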;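 also: 0% = plate median of compound wells and 100% = S159A mutant with DMSO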
Target sequence (Q8VD66 whole entry, looked up): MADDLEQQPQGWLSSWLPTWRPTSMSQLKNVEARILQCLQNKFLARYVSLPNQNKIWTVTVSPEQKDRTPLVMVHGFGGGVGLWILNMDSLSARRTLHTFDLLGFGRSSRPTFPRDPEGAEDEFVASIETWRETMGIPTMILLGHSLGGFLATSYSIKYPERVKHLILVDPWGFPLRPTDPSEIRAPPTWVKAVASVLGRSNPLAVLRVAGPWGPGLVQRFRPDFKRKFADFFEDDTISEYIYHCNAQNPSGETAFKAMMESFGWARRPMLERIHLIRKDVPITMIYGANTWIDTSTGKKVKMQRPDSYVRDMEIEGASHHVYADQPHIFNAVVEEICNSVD
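assay system = mABHD4 protein | compound dosing = single nominal dose of 8.92 µM, 0.89% DMSO final | read-out basis = percent inhibition of probe binding, normalized to plate controls | schedule = Enzyme–compound pre-incubation 45 min, then probe 60 min, both 25 °C | detection = fluorescence polarization, excitation 525 nm, emission 598 nm, BODIPY TMR filters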
DDE Tn7 FP inh – inhibitors of Tn7 peptide binding to fibrin DD(E), primary screen, biochemical, fluorescence polarization, human fibrin, Tn7 probe; Fibrinogen beta chain (Homo sapiens), P02675; FP displacement of FITC-Tn7 peptide from fibrin DD(E); 0% = median of compound wells per plate; inhibition, % at 8.3 µM; 0.13% of 370,000 active; AID 720508, 2013;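 active = inhibition above the mean of compounds falling within the control limits plus 3 SD of them, cut at about 14% in these data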;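 also: 0% = plate median of compound wells and 100% = 10 µM Aha-Tn7 peptide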
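Assay system: Fibrin-DD(E) protein isolated from polymerized human fibrin clots; read-out basis: percent inhibition; medium: Tris/NaCl/CaCl2 buffer, pH 7.8; signal: FP measurement; incubation: 10 min plus 3 h, room temperature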
HTRA1 conf – HTRA1 protease inhibitors, retest, confirmation, biochemical, fluorescence polarization | shares compounds with HTRA1 inh | inhibition, % at 5.96 µM | recombinant HTRA1, FP-rhodamine activity-based probe | AID 540248, 2011 | 66% of 1,600 active;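 active = mean inhibition over three repeats above a set limit taken from the earlier primary screen, cut at about 37% in these data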;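 also: 0% = HTRA1 with DMSO and 100% = wells lacking HTRA1; inhibitors block probe binding so polarization drops and inhibition rises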
BSA TAMRA ctr – compounds interfering with TAMRA-BSA probe, counter-screen for TCR-CD3 interaction inhibitor project, biochemical, fluorescence, TAMRA-labeled BSA; 10% of 1,200 active; TAMRA-labeled BSA probe fluorescence counterscreen; shares compounds with TCR CD3 inh; AID 652035, 2013; inhibition, % at 9.4 µM; in the data active = inhibition above about 23%;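 also: 0% = buffer low control and 100% = reference high control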
TCR-CD3 inh conf – TCR-CD3 interaction inhibitors, retest, confirmation, biochemical, fluorescence, TAMRA-labeled TCR probe | shares compounds with TCR CD3 inh | TAMRA-labeled TCR probe fluorescence binding assay | inhibition, % at 9.4 µM | 48% of 1,200 active | AID 652036, 2013
DDE Tn6 FP ctr – counter-screen hit for Tn6 peptide-fibrin DD(E) binding disruption; shares compounds with DDE Tn6 FP inh; TRITC-Tn6 fluorescence polarization displacement; 0% = median of compound wells, not DMSO; inhibition, % at 8.3 µM; 2% of 680 active; AID 720621;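 active = inhibition above the mean of test compounds lying between the control limits plus 3 SD of those, cut at about 14% in these data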;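 also: 0% = median of compound wells and 100% = wells with Aha-Tn7 blocking peptide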
DDE Tn6 confirm – inhibitors of Tn6 peptide binding to fibrin DD(E), confirmation, biochemical, fluorescence polarization, human fibrin, Tn6 probe | shares compounds with DDE Tn6 FP inh | FP displacement of TRITC-Tn6 peptide from DD(E); 0% = per-plate median of test wells | inhibition, % at 8.3 µM | 10% of 680 active;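 active = inhibition above the mean of compounds lying within the control limits plus 3 SD, cut at about 16% in these data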;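 also: 100% = high control wells holding a competing inhibitor peptide at 10 µM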
ABHD4 confirm – ABHD4 inhibitors, retest, confirmation, biochemical, fluorescence polarization, mouse | shares compounds with mABHD4 FP | purified mABHD4, FP-Rh probe fluorescence polarization | inhibition, % at 8.92 µM | 55% of 1,800 active;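 active = mean inhibition across replicates above the hit cutoff set in the primary screen, cut at about 30% in these data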;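 also: 0% = wild-type ABHD4 with DMSO and 100% = catalytically dead S159A mutant with DMSO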
Active calls of the source: *; · = not tested or not shown. In the library only some 1.8% were active in any assay of this set; here they are far more common. Rule as the data show it, unless noted: active = inhibition above about 19%; inactive = the rest.

SMILES	SIAE primary	HTRA1 inh	DDE Tn6 FP inh	TCR CD3 inh	mABHD4 FP	DDE Tn7 FP inh	HTRA1 conf	ABHD4 confirm	others
CCC(=O)Nc1sccc1C(=O)OC	·	4	·	·	·	·	·	·
CNc1ccc(Br)cc(C(=O)/C=C/c2cccc(OC)c2OC)c1=O	12	39*	-2	10	39*	-6	32	34*
O=C(Nc1ccccc1)OCCN1C(=O)CCC12CCC(c1ccccc1)CC2 (stereo not drawn)	-3	·	-2	·	3	1	·	·
CC1OC(Nc2cccc3ccccc23)C(O)C(O)C1O (stereo not drawn)	1	43*	-9	-3	36*	10	12	1
Oc1ccc(-c2nc(-c3ccc(O)c(O)c3)cs2)cc1	11	55*	0	-3	33*	8	55*	32*
Oc1c(Cl)cc(Cl)c2c1NCCC2	14	51*	2	5	38*	-1	30	37*
COC(=O)[C@]12C[C@H](CC(=O)NCc3cccc(C(F)(F)F)c3)C(=O)N(CCc3ccc(OC)c(OC)c3)C1=C[C@H](COCc1ccccc1)O[C@@H]2C	-4	·	1	·	-10	3	·	·
COC(=O)[C@]12C[C@H](CC(=O)N3CCCC3)C(=O)N(CCC3=CCCCC3)C1=C[C@H](C(C)C)O[C@@H]2C1CC1	-4	·	-2	·	6	4	·	·
C=CCNc1nc(NCCOC)c2sc(-c3ccccc3)cc2n1	-6	·	3	4	3	4	·	·
Cc1coc2c1C(=O)C(=O)c1c-2ccc2c1CCCC2(C)C	13	67*	-9	123*	49*	-6	66*	58*	BSA TAMRA ctr=-1;TCR-CD3 inh conf=1
C=CCn1c(SCC(=O)c2ccc(O)c(O)c2)nnc1-c1cccc(OC)c1	1	38*	1	20*	25	3	67*	·	BSA TAMRA ctr=-7;TCR-CD3 inh conf=17
Oc1cc(CNCc2ccccc2)c(O)cc1CNCc1ccccc1	12	57*	-2	8	41*	2	52*	58*
COc1cccc(/C=C2\CC3(OC(=O)c4ccc(F)cc4)CCCN2C3)c1 (stereo not drawn)	1	·	1	·	5	-5	·	·
Cc1cc(C(=O)N/N=C/c2cc([N+](=O)[O-])ccc2O)c2ccccc2n1	-10	-7	3	8	6	1	·	·
